Laboratory results from article PMC2957851 (ACS Chemical Neuroscience, 2010).
“Also recorded” adds a separate entry of the source. One block for each molecule: values may come before it.

Key:
F585I/rmGlu5 = F585I/rmGlu5 (Rattus norvegicus, UniProt P31424, F585I); type: cell-based; conditions: VU0357121 at 1 μM; transiently transfected HEK293
Method in brief: (§1)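 HEK293 cells were transiently transfected with mutant rat mGlu5 cDNA using FuGENE 6, plated the next day and assayed the following day. Cells were Fluo4-AM loaded in HBSS/HEPES/probenecid at pH 7.4. Vehicle or a fixed 1 μM PAM was added, then increasing glutamate. Calcium fluorescence was read for 160 s. Glutamate concentration–response curves were fitted by nonlinear regression to compare EC50 values.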

A809V/rmGlu5 = A809V/rmGlu5 (Rattus norvegicus, UniProt P31424, A809V); type: cell-based; conditions: VU0357121 at 1 μM; transiently transfected HEK293
Chain of A809V/rmGlu5 (P31424 21-1203 A809V): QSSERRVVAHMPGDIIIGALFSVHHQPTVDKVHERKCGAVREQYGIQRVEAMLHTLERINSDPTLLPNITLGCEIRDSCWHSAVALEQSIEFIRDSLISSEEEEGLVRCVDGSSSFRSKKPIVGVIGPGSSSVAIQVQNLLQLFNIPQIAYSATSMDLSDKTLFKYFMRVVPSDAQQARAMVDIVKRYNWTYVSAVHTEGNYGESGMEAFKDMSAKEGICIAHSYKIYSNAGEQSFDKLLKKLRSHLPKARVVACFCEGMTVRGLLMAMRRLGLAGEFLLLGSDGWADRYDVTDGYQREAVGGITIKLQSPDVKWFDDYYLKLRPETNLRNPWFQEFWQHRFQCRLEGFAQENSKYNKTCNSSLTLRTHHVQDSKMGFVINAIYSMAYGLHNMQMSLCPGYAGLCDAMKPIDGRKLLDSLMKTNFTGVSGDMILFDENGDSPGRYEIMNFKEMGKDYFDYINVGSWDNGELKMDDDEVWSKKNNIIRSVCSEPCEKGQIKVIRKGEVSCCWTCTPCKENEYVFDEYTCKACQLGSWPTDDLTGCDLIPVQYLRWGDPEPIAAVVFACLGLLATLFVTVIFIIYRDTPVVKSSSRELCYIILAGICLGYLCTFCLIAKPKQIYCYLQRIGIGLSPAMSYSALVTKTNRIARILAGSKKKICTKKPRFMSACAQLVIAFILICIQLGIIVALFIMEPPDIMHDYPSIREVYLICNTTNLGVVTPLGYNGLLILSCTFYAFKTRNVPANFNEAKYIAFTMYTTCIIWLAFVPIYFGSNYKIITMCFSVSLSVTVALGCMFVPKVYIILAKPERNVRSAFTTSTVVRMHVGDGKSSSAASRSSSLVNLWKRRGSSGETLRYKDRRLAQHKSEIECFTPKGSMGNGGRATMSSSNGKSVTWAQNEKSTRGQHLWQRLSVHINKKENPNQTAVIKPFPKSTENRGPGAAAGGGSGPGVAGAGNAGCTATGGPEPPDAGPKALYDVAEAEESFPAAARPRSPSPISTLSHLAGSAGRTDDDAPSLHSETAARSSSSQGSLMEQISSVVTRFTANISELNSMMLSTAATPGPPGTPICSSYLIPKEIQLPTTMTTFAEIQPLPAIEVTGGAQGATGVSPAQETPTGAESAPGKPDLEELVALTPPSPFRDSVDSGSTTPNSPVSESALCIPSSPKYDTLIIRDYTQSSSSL
Method in brief: as §1

rat mGlu5 [1] = target: T1, rat mGlu5 (Rattus norvegicus, UniProt P31424); assay: Antagonist; type: cell-based; conditions: 10 μM test compound
T1 sequence (P31424 21-1203): as the sequence (P31424 21-1203 A809V) above, with V789A counted along it
Method in brief: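 HEK293 cells stably expressing rat mGlu5 were plated in glutamate/glutamine-free medium 24 h ahead. Cells were loaded with 2 μM Fluo4-AM in HBSS with 2.5 mM probenecid and 20 mM HEPES, pH 7.4, for 45 min at 37 °C. Vehicle or 10 μM test compound went in at 19 s, then ~EC80 glutamate at 109 s. Fluorescence was read for 160 s and normalized to the 100 μM glutamate maximum. Three experiments were run in triplicate, mean ± SEM.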

rat mGlu5 [2] = target: T1, rat mGlu5; assay: Single-point PAM screen, potentiation of EC20 glutamate calcium response; type: cell-based; conditions: 1 μM test compound
Method in brief: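 HEK293 cells stably expressing rat mGlu5 were plated at 30,000/well in glutamate/glutamine-free medium about 24 h ahead. Cells were loaded with 2 μM Fluo4-AM for 45 min at 37 °C in HBSS/HEPES/probenecid (pH 7.4). Vehicle or 1 μM test compound was added at 19 s, then glutamate at EC20 at 109 s. Fluorescence recorded for 160 s.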

rat mGlu5 [3] = target: T1, rat mGlu5; type: cell-based
Method in brief: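 Rat mGlu5 HEK293 stable cells, plated at 30,000/well in glutamate/glutamine-free medium (dialysed FBS) ≥24 h. Loaded 45 min at 37 °C with 2 μM Fluo4-AM in HBSS, 20 mM HEPES, 2.5 mM probenecid, pH 7.4. Increasing test compound added at 19 s, EC20 glutamate at 109 s. Fluorescence read for 160 s. EC50 from curve fits.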

rmGlu5 = conditions: CHO or HEK293 cells expressing rmGlu5; cited from earlier work
Solubility in assay = type: physicochemical; conditions: above 30 μM in assay
rat mGlu5 [4] = target: T1, rat mGlu5; type: cell-based; conditions: VU0365396 30 μM, EC20 glutamate
rat mGlu5 [5] = target: T1, rat mGlu5; type: cell-based; conditions: 10 μM test compound with VU0357121 50 nM, EC20 glutamate
Method in brief: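 Same Fluo4 calcium-flux protocol in rat mGlu5 HEK293 cells. Test compound (10 μM) or vehicle co-applied with reference mGlu5 PAM (50 nM) from one 4× solution, followed by EC20 glutamate. Fluorescence recorded 160 s. Groups compared with EC20 + PAM + vehicle control by one-way ANOVA with Dunnett's test.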

human mGlu6 = human mGlu6 (Homo sapiens, UniProt O15303); assay: Selectivity fold-shift, GIRK thallium flux in HEK/GIRK cells; type: cell-based; conditions: 30 μM test compound
Method in brief: (§2)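 HEK cell lines expressing GIRK plus rat mGlu2, 3, 4, 7 or 8 or human mGlu6 were plated overnight at 37 °C. Cells were loaded with 1 μM Fluozin2-AM for 1 h at room temperature. Vehicle or 30 μM test compound was added, then varying glutamate 2.5 min later in thallium buffer (12 mM thallium sulfate). Glutamate curves were fitted by nonlinear regression. Three experiments were run in duplicate or triplicate, mean ± SEM.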

rat mGlu1 = rat mGlu1 (Rattus norvegicus, UniProt P23385); assay: Selectivity fold-shift, calcium assay in HEK293 cells expressing mGlu1; type: cell-based; conditions: 30 μM test compound
Method in brief: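 HEK293 cells stably expressing rat mGlu1, handled as for mGlu5 cells: plated in glutamate/glutamine-free medium, loaded with 2 μM Fluo4-AM (45 min, 37 °C, pH 7.4, with probenecid). Vehicle or 30 μM test compound added, then increasing glutamate concentrations. Fluo-4 fluorescence read on FlexStation over 160 s. Concentration-response curves fit by nonlinear regression.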

rat mGlu3 = rat mGlu3 (Rattus norvegicus, UniProt P31422); assay: Selectivity fold-shift, GIRK thallium flux in HEK/GIRK cells; type: cell-based; conditions: 30 μM test compound
Chain of rat mGlu3 (P31422 23-879): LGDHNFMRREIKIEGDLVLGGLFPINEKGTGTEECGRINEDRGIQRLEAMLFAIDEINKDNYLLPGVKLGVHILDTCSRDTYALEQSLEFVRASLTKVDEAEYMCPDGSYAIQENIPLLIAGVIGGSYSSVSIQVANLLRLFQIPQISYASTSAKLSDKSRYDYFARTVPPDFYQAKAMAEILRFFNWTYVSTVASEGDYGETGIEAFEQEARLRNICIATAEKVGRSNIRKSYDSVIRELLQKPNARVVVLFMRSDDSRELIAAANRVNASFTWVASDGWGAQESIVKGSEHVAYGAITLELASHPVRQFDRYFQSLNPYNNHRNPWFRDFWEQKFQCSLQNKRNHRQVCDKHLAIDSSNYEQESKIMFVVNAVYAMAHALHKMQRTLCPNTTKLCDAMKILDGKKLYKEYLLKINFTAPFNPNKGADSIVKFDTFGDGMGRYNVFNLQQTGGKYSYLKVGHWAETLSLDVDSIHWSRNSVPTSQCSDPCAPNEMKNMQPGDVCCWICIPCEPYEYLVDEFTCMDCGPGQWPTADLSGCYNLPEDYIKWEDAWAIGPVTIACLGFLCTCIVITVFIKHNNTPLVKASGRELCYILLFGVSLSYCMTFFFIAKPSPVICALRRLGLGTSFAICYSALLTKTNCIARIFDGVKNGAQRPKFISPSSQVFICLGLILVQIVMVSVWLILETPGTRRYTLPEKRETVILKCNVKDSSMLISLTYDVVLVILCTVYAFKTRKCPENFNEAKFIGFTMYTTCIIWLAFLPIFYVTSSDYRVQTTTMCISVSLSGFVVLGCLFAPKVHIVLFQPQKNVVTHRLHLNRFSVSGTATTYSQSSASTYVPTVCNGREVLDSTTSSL
Method in brief: as §2

rat mGlu7 = rat mGlu7 (Rattus norvegicus, UniProt P35400); assay: as above; type: cell-based; conditions: 30 μM test compound
Chain of rat mGlu7 (P35400 35-915): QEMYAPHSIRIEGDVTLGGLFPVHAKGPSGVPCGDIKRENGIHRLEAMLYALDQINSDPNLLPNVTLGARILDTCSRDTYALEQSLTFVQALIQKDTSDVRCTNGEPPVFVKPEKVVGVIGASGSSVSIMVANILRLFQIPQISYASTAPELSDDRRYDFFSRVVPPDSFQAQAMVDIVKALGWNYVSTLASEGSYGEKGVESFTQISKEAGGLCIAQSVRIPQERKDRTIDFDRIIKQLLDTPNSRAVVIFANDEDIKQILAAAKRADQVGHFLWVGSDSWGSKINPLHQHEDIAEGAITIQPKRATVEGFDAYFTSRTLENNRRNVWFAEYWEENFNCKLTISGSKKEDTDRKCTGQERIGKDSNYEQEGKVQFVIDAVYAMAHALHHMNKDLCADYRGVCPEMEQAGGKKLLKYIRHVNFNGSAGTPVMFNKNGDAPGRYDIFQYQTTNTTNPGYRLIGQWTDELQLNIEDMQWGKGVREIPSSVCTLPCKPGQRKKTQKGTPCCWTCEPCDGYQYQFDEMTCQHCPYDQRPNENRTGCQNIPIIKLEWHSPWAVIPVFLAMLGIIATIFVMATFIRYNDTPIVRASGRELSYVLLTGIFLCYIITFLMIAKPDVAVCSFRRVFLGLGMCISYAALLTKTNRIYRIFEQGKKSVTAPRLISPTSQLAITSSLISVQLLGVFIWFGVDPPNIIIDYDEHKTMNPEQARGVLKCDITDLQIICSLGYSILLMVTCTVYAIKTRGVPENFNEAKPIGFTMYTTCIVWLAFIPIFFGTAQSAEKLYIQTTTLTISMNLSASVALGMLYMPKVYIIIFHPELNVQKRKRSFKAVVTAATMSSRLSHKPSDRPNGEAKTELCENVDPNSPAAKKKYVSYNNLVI
Method in brief: as §2

rat mGlu8 = rat mGlu8 (Rattus norvegicus, UniProt P70579); assay: as above; type: cell-based; conditions: 30 μM test compound
Method in brief: as §2

rat mGlu4 = rat mGlu4 (Rattus norvegicus, UniProt P31423); assay: as above; type: cell-based; conditions: 30 μM test compound
Chain of rat mGlu4 (P31423 33-912): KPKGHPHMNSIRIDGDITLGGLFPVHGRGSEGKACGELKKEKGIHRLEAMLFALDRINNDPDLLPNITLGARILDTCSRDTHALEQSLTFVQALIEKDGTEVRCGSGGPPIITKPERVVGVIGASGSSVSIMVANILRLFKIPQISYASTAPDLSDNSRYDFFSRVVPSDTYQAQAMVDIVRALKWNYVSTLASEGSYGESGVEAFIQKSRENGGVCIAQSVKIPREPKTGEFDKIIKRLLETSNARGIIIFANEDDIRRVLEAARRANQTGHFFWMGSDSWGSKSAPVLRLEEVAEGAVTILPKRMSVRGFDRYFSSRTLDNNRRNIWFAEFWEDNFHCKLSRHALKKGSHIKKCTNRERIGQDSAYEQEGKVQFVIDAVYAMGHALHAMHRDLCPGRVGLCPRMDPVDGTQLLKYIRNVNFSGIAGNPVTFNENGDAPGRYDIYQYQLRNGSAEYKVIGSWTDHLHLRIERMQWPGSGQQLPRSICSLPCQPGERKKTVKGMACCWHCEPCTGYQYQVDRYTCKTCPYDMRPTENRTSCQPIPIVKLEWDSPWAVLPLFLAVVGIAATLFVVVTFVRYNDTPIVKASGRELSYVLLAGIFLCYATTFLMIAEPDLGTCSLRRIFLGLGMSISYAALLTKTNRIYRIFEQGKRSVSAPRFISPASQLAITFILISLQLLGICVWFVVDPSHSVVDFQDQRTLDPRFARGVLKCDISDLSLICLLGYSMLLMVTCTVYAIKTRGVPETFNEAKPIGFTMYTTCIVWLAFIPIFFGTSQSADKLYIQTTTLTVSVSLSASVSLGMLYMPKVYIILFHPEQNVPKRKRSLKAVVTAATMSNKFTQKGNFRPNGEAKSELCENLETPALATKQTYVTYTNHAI
Method in brief: as §2

rat mGlu2 = rat mGlu2 (Rattus norvegicus, UniProt P31421); assay: as above; type: cell-based; conditions: 30 μM test compound
Chain of rat mGlu2 (P31421 19-872): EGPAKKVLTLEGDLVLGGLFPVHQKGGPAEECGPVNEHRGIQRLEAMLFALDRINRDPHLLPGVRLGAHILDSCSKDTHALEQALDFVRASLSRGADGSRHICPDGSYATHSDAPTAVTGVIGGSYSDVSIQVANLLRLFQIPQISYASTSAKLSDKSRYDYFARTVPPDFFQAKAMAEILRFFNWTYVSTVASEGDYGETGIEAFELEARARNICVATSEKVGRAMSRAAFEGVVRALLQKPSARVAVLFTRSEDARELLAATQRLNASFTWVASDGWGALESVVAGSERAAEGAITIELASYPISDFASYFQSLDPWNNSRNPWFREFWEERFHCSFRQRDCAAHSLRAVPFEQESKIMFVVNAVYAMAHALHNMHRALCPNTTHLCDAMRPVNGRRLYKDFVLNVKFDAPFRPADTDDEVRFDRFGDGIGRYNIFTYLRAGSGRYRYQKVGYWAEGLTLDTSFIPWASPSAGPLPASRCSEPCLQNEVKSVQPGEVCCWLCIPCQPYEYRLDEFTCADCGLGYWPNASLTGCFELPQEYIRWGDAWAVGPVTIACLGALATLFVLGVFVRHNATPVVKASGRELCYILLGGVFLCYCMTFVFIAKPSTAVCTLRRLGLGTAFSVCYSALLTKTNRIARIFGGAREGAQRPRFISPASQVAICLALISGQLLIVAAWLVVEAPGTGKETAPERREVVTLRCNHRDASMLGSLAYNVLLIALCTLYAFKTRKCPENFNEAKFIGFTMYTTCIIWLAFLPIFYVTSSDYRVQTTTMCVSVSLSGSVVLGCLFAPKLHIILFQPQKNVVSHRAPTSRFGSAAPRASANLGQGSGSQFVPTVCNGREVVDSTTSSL
Method in brief: as §2

Chain of F585I/rmGlu5 (P31424 21-1203 F585I): as the sequence (P31424 21-1203 A809V) above, with F565I, V789A counted along it

- PAM response at the F585I/rmGlu5 mutant (F585I/rmGlu5): but not VU29 is lost
- PAM response at the A809V/rmGlu5 mutant (A809V/rmGlu5): is lost
SMILES: O=C(Nc1cc(-c2ccccc2)nn1-c1ccccc1)c1ccc([N+](=O)[O-])cc1 [VU-29, 4-nitro-N-(1,3-diphenyl-1H-pyrazol-5-yl)benzamide, reference compound]

- inhibition of the effect of EC80 glutamate on mGlu5 (rat mGlu5 [1]): blockade
SMILES: Cc1cccc(C#Cc2ccccc2)n1 [MPEP, 2-methyl-6(phenylethynyl)pyridine, reference compound]

SMILES: CCCCOc1ccc(C(=O)Nc2ccc(Cl)cn2)cc1 [VU0125936, 4-butoxy-N-(5-chloropyridin-2-yl)benzamide]
- potentiation of response to suboptimal (EC20) glutamate (rat mGlu5 [2]): potentiated the response to glutamate at submicromolar concentrations
- EC50 (rat mGlu5 [3]): 664 nM

SMILES: CNc1ncc(C#Cc2ccccc2)cn1 [MPPA, N-methyl-5-(phenylethynyl)pyrimidin-2-amine]
- intrinsic agonist activity at rmGlu5 (rmGlu5): have no effect on mGlu5 alone

- PAM response at the F585I/rmGlu5 mutant (F585I/rmGlu5): is lost
- PAM response at the A809V/rmGlu5 mutant (A809V/rmGlu5): but not CPPHA is lost
SMILES: O=C(Nc1ccc(Cl)cc1CN1C(=O)c2ccccc2C1=O)c1ccccc1O [CPPHA, N-{4-chloro-2-[(1,3-dioxo-1,3-dihydro-2H-isoindol-2-yl)methyl]phenyl}-2-hydroxybenzamide]
- intrinsic agonist activity at rmGlu5 (rmGlu5): have no effect on mGlu5 alone

- EC50 (rat mGlu5 [3]): 1300 nM
SMILES: CCCOc1ccc(C(=O)Nc2ccc(Cl)cn2)cc1 [VU0001850, N-(5-chloropyridin-2-yl)-4-propoxybenzamide]
- potentiation of response to suboptimal (EC20) glutamate (rat mGlu5 [2]): potentiated the response to glutamate at submicromolar concentrations

SMILES: CCCCOc1ccc(C(=O)Nc2ccccc2F)cc1 [VU0040237, 4-butoxy-N-(2-fluorophenyl)benzamide]
- potentiation of response to suboptimal (EC20) glutamate (rat mGlu5 [2]): potentiated the response to glutamate at submicromolar concentrations
- EC50 (rat mGlu5 [3]): 350 nM

SMILES: CCCCOc1ccc(C(=O)Nc2c(F)cccc2F)cc1 [VU0365396, 4-butoxy-N-(2,6-difluorophenyl)benzamide]
- solubility (Solubility in assay): limitations with solubility precluded studies with higher concentrations
- effect of VU0365396 on CPPHA-induced potentiation (rat mGlu5 [4]): had no effect on CPPHA-induced potentiation of mGlu5 responses; also recorded: has no effect on CPPHA activity
- effect of VU0365396 on the VU0357121 CRC (rat mGlu5 [4]): induced a parallel rightward shift in the VU0357121 CRC; also recorded: induces a parallel rightward shift in the VU0357121 concentration−response curve
- inhibition of VU0357121 PAM activity (rat mGlu5 [5]): caused the most robust inhibition; also recorded: induces the most robust inhibition of VU0357121 effects

SMILES: O=C(c1ccc(F)cc1)N1CCC[C@H](c2nc(-c3ccccn3)no2)C1 [(S)-FPOPM, (S)-(4-fluorophenyl)(3-(3-(pyridin-2-yl)-1,2,4-oxadiazol-5-yl)piperidin-1-yl)methanone]
- intrinsic agonist activity at rmGlu5 (rmGlu5): have no effect on mGlu5 alone

SMILES: O=C(c1ccc(F)cc1)N1CCC[C@H](c2nc(-c3cccs3)no2)C1 [(S)-FTOPM, (S)-(4-fluorophenyl)(3-(3-(thiophen-2-yl)-1,2,4-oxadiazol-5-yl)piperidin-1-yl)methanone]
- intrinsic agonist activity at rmGlu5 (rmGlu5): display intrinsic agonist activity at moderate to high concentrations

SMILES: CCCCOc1ccc(C(=O)Nc2ccc(F)cc2F)cc1 [VU0357121, 4-butoxy-N-(2,4-difluorophenyl)benzamide]
- modulation of agonist response (PAM activity) at mGlu6 (human mGlu6): does not have PAM activity
- effect on glutamate concentration-response curve at mGlu1 (rat mGlu1): weak inhibition of glutamate responses at mGlu1
- PAM response at the F585I/rmGlu5 mutant (F585I/rmGlu5): had no effect on its function
- modulation of agonist response (PAM activity) at mGlu3 (rat mGlu3): does not have PAM activity
- modulation of agonist response (PAM activity) at mGlu7 (rat mGlu7): does not have PAM activity
- modulation of agonist response (PAM activity) at mGlu8 (rat mGlu8): does not have PAM activity
- PAM response at the A809V/rmGlu5 mutant (A809V/rmGlu5): inhibited the ability of VU0357121 to shift the glutamate concentration−response curve; also recorded: led to an inhibition of VU0357121 activity
- modulation of agonist response (PAM activity) at mGlu4 (rat mGlu4): does not have PAM activity
- modulation of agonist response (PAM activity) at mGlu2 (rat mGlu2): does not have PAM activity
- potentiation of response to suboptimal (EC20) glutamate (rat mGlu5 [2]): potentiated the response to glutamate at submicromolar concentrations
- increase in potency over the HTS hit (rat mGlu5 [3]; versus VU0040237): 10 fold
- inhibition of the effect of EC80 glutamate on mGlu5 (rat mGlu5 [1]): did not inhibit the effect of glutamate on mGlu5

SMILES: N#Cc1cccc(C(=O)Nc2cc(-c3ccccc3)nn2-c2ccccc2)c1 [CDPPB, 3-cyano-N-(1,3-diphenyl-1H-pyrazol-5-yl)benzamide]
- intrinsic agonist activity at rmGlu5 (rmGlu5): display intrinsic agonist activity at moderate to high concentrations
